# Compound activity deposited in PubChem by several laboratories.
# In the library only some 5.8% were active in any assay of this set; here they are far more common.
# PLK1 PBD inh – inhibitors of human Plk1 polo box domain binding; P53350; Plk1 PBD phosphopeptide binding, fluorescence polarization; inhibition, %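 (tested at about 20 µM)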; 97,000 compounds, 0.13% hits; AID 693; in the data active means inhibition above about 34%, passing the limit was not always enough
# FAK blocker – FAK (human) kinase inhibition. biochemical FAK kinase activity assay. inhibition, %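 (tested at 7 µM)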. 97,000 compounds, 0.84% hits. AID 727; in the data active means inhibition above about 19%
# PLK1 kinase inh – inhibitors of human PLK1 kinase. 97,000 compounds, 0.53% hits. P53350. AID 619. inhibition, % at 10 µM. recombinant PLK1 kinase, TR-FRET peptide phosphorylation;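 active means inhibition of 50% or more in the single-concentration screen; inactive means inhibition below 50%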
# Cav3 T inh – blocks human Cav3.2 T-type calcium channel. O95180. Cav3.2-expressing cells, Fluo-4 calcium fluorescence FDSS; active compounds read low. B-score at 10 µM. 100,000 compounds, 4% hits. AID 449739;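 active means single-dose well whose peak fluorescence ratio is a statistical outlier from its plate by either plate-standardised score or position-corrected B-score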
# PTK2B oligo ant – blocks oligomerization of human Pyk2 in cells; Q14289; Q293 cells, Pyk2 FERM NanoBiT luminescence; active compounds read low; z-score (the deposit names both 25 µM and 10 µM); 99,000 compounds, 0.83% hits;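 active means Z-score of -3 or lower, scaled per plate to the spread of control and sample wells; inactive means z-score above -3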;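 further: negative z-score means lost luminescence so less FERM oligomerization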
# Rev-RRE block – inhibitors of HIV-1 Rev-RRE RNA interaction; inhibition, % at 8 µM; 97,000 compounds, 0.79% hits; P05866; Rev peptide-RRE RNA binding, FRET;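 active means inhibition above the screen-wide mean plus 3 SD, cut at about 35% in these data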
#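 Probe or stimulus: fluorescein-Rev peptide as binding partner; assay system: Cy5-tagged RRE RNA duplex with fluorescein-tagged Rev peptide; timing: 5 min compound–RNA preincubation, then 15 min with peptide, 25 °C; medium: HEPES pH 7.5 buffer with KCl, MgCl2, NaCl and EDTA; signal: fluorescein-to-Cy5 FRET, 480 nm excitation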
# Numbers stand for hits; n = inactive; x = no result shown; [ ] = remark or other dose.
SMILES,PLK1 PBD inh,FAK blocker,PLK1 kinase inh,Cav3 T inh,PTK2B oligo ant,Rev-RRE block
COc1ccc(Cc2nnc(NC(=O)c3c(-c4ccccc4)noc3C)s2)cc1,n,n,n,-5.2,n,n
O=C(Cc1ccc(NS(=O)(=O)c2ccc(F)cc2)cc1)NCc1ccccc1,n,n,n,-5.19,n,n
Cc1snc(S(=O)(=O)/C(C#N)=N/Nc2ccc(C(F)(F)F)cc2)c1C#N,n,n,n,-6.4,n,n
OC(CNCc1ccc(F)cc1)(c1ccc(F)cc1)c1ccc(F)cc1,n,n,n,-4.2,n,n
Oc1ccc(-c2nccc(-c3cccs3)n2)cc1,n,n,n,n,n,n
Cc1ccc(N2C(=O)[C@@H]3[C@H](C2=O)C2CCCN2[C@@H]3C(=O)c2ccccc2)cc1 (stereo partly specified),x,x,x,n,n,x
C=C1CCC(C)C(C)(CCC2=CCOC2=O)C/C=C\C=C/1C(=O)O (stereo unspecified),x,x,x,-3.88,x,x
C=CCn1c(Cc2csc(N)n2)nnc1SCc1ccc(C(=O)OC)cc1,n,n,n,n,n,n
COc1ccc(/C=N/NC(=O)c2cccc([N+](=O)[O-])c2)cc1OC(=O)c1ccccc1,n,n,n,n,n,n
COc1ccc(CN2CC(C(=O)NCCc3ccc(C)cc3)CC2=O)cc1 (stereo unspecified),n,n,n,n,n,n
O=c1cc(-c2ccccc2)[nH]n1-c1nc2ccccc2[nH]1,n,n,n,-5.6,n,n
O=C(O)C1CCCCC1C(=O)Nc1nc(-c2cccs2)cs1 (stereo unspecified),n,n,n,x,n,n
CC(C)c1ccc(N=c2c([N+](=O)[O-])nn(-c3ccc4c(c3)OCCO4)n2O)cc1,n,n,n,n,-3.98,n
Cc1noc(C)c1S(=O)(=O)N(CC(=O)N1CCCC1)c1ccc(C(C)C)cc1,n,n,n,n,x,n
COc1ccc(C(=O)Nc2ccc(NC(=O)c3cnccn3)cn2)cc1,n,n,n,x,n,n
COC(=O)C1CCN(S(=O)(=O)Cc2ccccc2)CC1,n,n,n,n,n,n
COc1ccc(CC(=O)N2CCN(c3ccccn3)CC2)cc1OC,n,n,n,n,n,n
CCc1ccc(-c2nn(-c3ccccc3)cc2C2SCC(=O)N2Cc2ccco2)cc1 (stereo unspecified),n,n,n,x,n,n
Cc1ccc(S(=O)(=O)Nc2nc3ccccc3nc2N2CCN(c3ccccc3F)CC2)cc1,n,n,n,-3.6,n,n
O=C(C1CC(c2cccc(Br)c2)=NO1)N1CCc2ccccc2C1 (stereo unspecified),n,n,n,-4.4,n,n
CCOC(=O)c1c(C)[nH]c(C(=O)CN2C(=O)NC(CC)(c3ccccc3)C2=O)c1C (stereo unspecified),n,n,n,-5.72,n,n
COc1ccccc1C(=O)OCC(=O)Nc1ccc(OC(F)F)cc1,n,n,n,n,n,n
CCOC(=O)C(C)(C)Sc1nc2c(cnn2-c2ccc(Cl)cc2)c(=O)[nH]1,n,n,n,n,x,n
CC(=O)N(C)c1ccc(NS(=O)(=O)Cc2ccccc2)cc1,n,n,n,n,n,n
CCCCNS(=O)(=O)c1ccc2nc(SCC(=O)Nc3sccc3C#N)[nH]c2c1,n,n,n,-3.53,-3.72,n
SMILES,PLK1 PBD inh,FAK blocker,PLK1 kinase inh,Cav3 T inh,PTK2B oligo ant,Rev-RRE block
Cn1cccc1Cc1nnc(SCC(=O)Nc2ccccc2)n1-c1ccc(F)cc1,x,x,x,-7.7,x,x
Cc1cccc2cc(CN(Cc3ccco3)C(=O)Nc3cccc(C#N)c3)c(Cl)nc12,n,n,n,-4.5,n,n
CN(C)c1ccc(C2C3C(=O)NC(=O)C3ON2c2ccc(Cl)cc2)cc1 (stereo unspecified),n,n,n,n,x,n
CC1CCCCN1C(=O)CSCC(=O)Nc1nc(-c2cccs2)cs1 (stereo unspecified),x,x,x,-4.93,x,x
Cc1ccccc1NC(=O)NCCN1C(=O)C2C3C=CC(C3)C2C1=O (stereo unspecified),n,n,n,n,x,n
Cc1ccccc1CSCCNC(=O)CCSc1ccccc1,n,n,n,-6.1,n,n
Cc1cccc(N(C)C(=O)c2cc3cc4ccc(C)cc4nc3o2)c1,n,n,n,-5.1,n,n
O=C(Nc1nnc(C(F)(F)F)s1)c1ccc(N2C(=O)C3C4C=CC(C4)C3C2=O)cc1 (stereo unspecified),n,n,n,n,n,n
Cc1cccc(OCC(=O)NC(C)C(=O)N/N=C/c2c(OCc3ccccc3)ccc3ccccc23)c1 (stereo unspecified),n,n,n,-6.8,n,n
CCCCN(C)C(=O)c1cn(CC)c2ccc(S(=O)(=O)N(C)C)cc2c1=O,n,n,59,n,x,n
CC(c1ccco1)N(C(=O)c1cccs1)c1ccccn1 (stereo unspecified),n,n,n,n,n,n
